Calls of active or inactive are those of the source. No cut-off for these calls is given here.
Columns and labels:
MCF7 [1] = assay: Increase in intracellular GSH level in human MCF7 cells expressing antioxidant response element at 10 uM after 6 hrs by HPLC analysis relative to control; format: functional
Outline: (§1)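 In 24-well plates, AREc32 cells were treated with 10 μM for 6 or 24 h. Cells were PBS-washed, sonicated, and acidified with meta-phosphoric acid (1% v/v final), then centrifuged. GSH in the supernatant was quantified by reverse-phase HPLC with electrochemical detection (pH 3 sodium phosphate/0.9% methanol mobile phase). Results are expressed as % of untreated control, n = 3.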

MCF7 [2] = assay: Increase in intracellular GSH level in human MCF7 cells expressing antioxidant response element at 10 uM after 24 hrs by HPLC analysis relative to control; format: functional; outline: as §1
MCF7 [3] = assay: Increase in GCL holoenzyme formation in human MCF7 cells expressing antioxidant response element at 20 uM after 24 hrs by native-PAGE immunoblotting technique; format: functional, cell-based
MCF7 [4] = assay: Increase in intracellular GSH level in human MCF7 cells expressing antioxidant response element at 10 uM after 24 hrs by HPLC analysis in presence of GCL inhibitor buthionine sulfoximine; format: functional, cell-based
MCF7 [5] = assay: Increase in GCLM level in human MCF7 cells expressing antioxidant response element at 20 uM after 6 hrs by SDS-PAGE immunoblotting technique; format: functional, cell-based
Outline: (§2)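 AREc32 cells in six-well plates were treated with 20 μM for 6 h, then PBS-washed, sonicated in PBS, and the cleared supernatant concentrated by evaporation. GCL holoenzyme was immunoblotted after native PAGE; GCLC and GCLM after SDS PAGE. α-GAPDH served as internal standard. The experiment was repeated once.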

MCF7 [6] = assay: Cytotoxicity against human MCF7 cells expressing antioxidant response element assessed as LDH release after 48 hrs; format: cell-based; settings: MCF7, 48 h
Outline: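 MCF-7/AREc32 cells (ARE-luciferase reporter line; DMEM low glucose, 10% FBS, pen/strep, Geneticin, 37 °C, 5% CO2) exposed to 0–60 μM for 48 h. LDH activity measured in medium and cell lysate via NADH consumption at 340 nm after pyruvate addition. Percent LDH release = supernatant/(supernatant + lysate) × 100. n = 3.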

MCF7 [7] = assay: Increase in GCL holoenzyme formation in human MCF7 cells expressing antioxidant response element at 20 uM after 6 hrs by native-PAGE immunoblotting technique; format: functional, cell-based; outline: as §2
MCF7 [8] = assay: Increase in GCLC level in human MCF7 cells expressing antioxidant response element at 20 uM after 6 hrs by SDS-PAGE immunoblotting technique; format: functional, cell-based; outline: as §2
MCF7 [9] = assay: Increase in intracellular GSH level in human MCF7 cells expressing antioxidant response element at 10 uM after 24 hrs by HPLC analysis; format: functional, cell-based; outline: as §1
MCF7 [10] = assay: Increase in intracellular GSH level in human MCF7 cells expressing antioxidant response element at 10 uM after 24 hrs in presence of JNK inhibitor SP600125; format: functional, cell-based
Outline: (§3)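 AREc32 cells received 10 μM for 24 h along with 20 μM buthionine sulfoximine, SP600125, SB203580 or MnTDE-1,3-IP5+. Intracellular GSH was measured by HPLC with electrochemical detection after sonication and meta-phosphoric acid extraction. n = 3, with group differences tested at P < 0.05.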

[11] = biological target: T1, Nuclear factor erythroid 2-related factor 2 (Homo sapiens) (UniProt Q16236); assay: Induction of Nrf2 transcriptional activity in human MCF7 cells antioxidant response element at 5 uM after 18 hrs by luciferase reporter gene assay in presence of p38 MAPK inhibitor SB203580; format: cell-based
T1 sequence (whole entry): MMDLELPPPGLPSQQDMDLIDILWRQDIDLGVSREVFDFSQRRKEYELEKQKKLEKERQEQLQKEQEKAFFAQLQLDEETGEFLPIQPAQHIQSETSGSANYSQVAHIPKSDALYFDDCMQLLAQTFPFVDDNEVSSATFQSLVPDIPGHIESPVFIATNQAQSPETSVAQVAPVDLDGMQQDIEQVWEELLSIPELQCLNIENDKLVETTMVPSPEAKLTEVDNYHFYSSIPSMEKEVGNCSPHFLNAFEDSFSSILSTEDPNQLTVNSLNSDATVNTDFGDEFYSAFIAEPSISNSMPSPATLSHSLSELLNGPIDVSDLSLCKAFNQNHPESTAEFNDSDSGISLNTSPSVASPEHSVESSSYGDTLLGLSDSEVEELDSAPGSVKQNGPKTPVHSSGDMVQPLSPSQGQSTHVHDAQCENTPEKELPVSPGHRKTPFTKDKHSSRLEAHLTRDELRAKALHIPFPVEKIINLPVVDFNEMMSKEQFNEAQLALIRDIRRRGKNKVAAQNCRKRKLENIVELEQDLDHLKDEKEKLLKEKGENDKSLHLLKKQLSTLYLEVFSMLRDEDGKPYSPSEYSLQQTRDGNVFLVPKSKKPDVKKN

[12] = biological target: T1, Nuclear factor erythroid 2-related factor 2 (Homo sapiens); assay: Induction of Nrf2 transcriptional activity in human MCF7 cells antioxidant response element at 5 uM after 18 hrs by luciferase reporter gene assay in presence of catalytic antioxidant MnTDE-1,3-IP5+; format: cell-based
[13] = biological target: T1, Nuclear factor erythroid 2-related factor 2 (Homo sapiens); assay: Induction of Nrf2 transcriptional activity in human MCF7 cells antioxidant response element at 5 uM after 18 hrs by luciferase reporter gene assay relative to 2,5-DHC; format: cell-based
Outline: (§4)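 AREc32 cells (stable ARE-driven firefly luciferase) grown in 12-well plates to ~60% confluence were exposed to 5 μM for 18 h, alongside sulforaphane or tBHQ at 5 μM. Cells were lysed and centrifuged, and luciferase activity was read on a luminometer using an enhanced luciferase kit. n = 4.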

[14] = biological target: T1, Nuclear factor erythroid 2-related factor 2 (Homo sapiens); assay: Induction of Nrf2 transcriptional activity in human MCF7 cells antioxidant response element at 5 uM after 18 hrs by luciferase reporter gene assay relative to sulforaphane; format: cell-based; outline: as §4
[15] = biological target: T1, Nuclear factor erythroid 2-related factor 2 (Homo sapiens); assay: Induction of Nrf2 transcriptional activity in human MCF7 cells antioxidant response element at 5 uM after 18 hrs by luciferase reporter gene assay relative to tert-butylhydroquinone; format: cell-based; outline: as §4
[16] = biological target: T1, Nuclear factor erythroid 2-related factor 2 (Homo sapiens); assay: Induction of Nrf2 transcriptional activity in human MCF7 cells antioxidant response element at 5 uM after 18 hrs by luciferase reporter gene assay in presence of JNK inhibitor SP600125; format: cell-based
MCF7 [17] = assay: Increase in intracellular GSH level in human MCF7 cells expressing antioxidant response element at 10 uM after 24 hrs in presence of p38 MAPK inhibitor SB203580; format: functional, cell-based; outline: as §3
MCF7 [18] = assay: Increase in intracellular GSH level in human MCF7 cells expressing antioxidant response element at 10 uM after 24 hrs in presence of catalytic antioxidant MnTDE-1,3IP5+; format: functional, cell-based; outline: as §3

| SMILES | Activity (MCF7 [1]) | Activity (MCF7 [2]) | also measured |
| --- | --- | --- | --- |
| COc1cccc(OC)c1C(=O)/C=C/c1ccccc1F | 103% | 195% | – |
| COc1ccc(C(=O)/C=C/c2cccc(OC)c2OC)c(O)c1 | 100% | 174% | – |
| COc1cc(OC)c(/C=C/C(=O)c2ccc(Cl)c(Cl)c2)c(OC)c1 | 98% | 88% | – |
| COc1cccc(OC)c1/C=C/C(=O)c1c(Cl)cccc1Cl | 93% | 120% | – |
| O=C(/C=C/c1ccccc1)c1cc(O)ccc1O | 82% | 177% | Activity (MCF7 [3]): inactive; Activity (MCF7 [4]): inactive; Activity (MCF7 [5]): inactive; IC50 (MCF7 [6]): 33 µM; Activity (MCF7 [7]): Active; Activity (MCF7 [8]): inactive |
| COc1cccc(OC)c1/C=C/C(=O)c1ccccc1 | 111% | 189% | – |
| CC(C)(C)c1cc(O)ccc1O | – | – | Activity (MCF7 [9]): Active; Activity (MCF7 [4]): inactive |
| COc1cc(O)c(C(=O)/C=C/c2c(Cl)cccc2Cl)c(OC)c1 | 119% | 250% | – |
| O=C(/C=C/c1c(Cl)cccc1Cl)c1ccccc1O | 108% | 180% | – |
| COc1ccc(C(=O)/C=C/c2ccccc2Cl)c(OC)c1 | 109% | 232% | – |
| COc1cc(OC)c(C(=O)/C=C/c2c(Cl)cc(Cl)cc2Cl)c(OC)c1 | 119% | 246% | – |
| COc1ccc(C(=O)/C=C/c2c(Cl)cccc2Cl)c(O)c1 | 107% | 193% | – |
| COc1cc(OC)c(C(=O)/C=C/c2ccccc2)c(OC)c1 | 91% | 209% | – |
| COc1cccc(OC)c1C(=O)/C=C/c1ccccc1 | 87% | 158% | – |
| COc1cccc(OC)c1C(=O)/C=C/c1ccccc1Cl | 105% | 211% | – |
| COc1cccc(O)c1C(=O)/C=C/c1c(Cl)cccc1Cl | 88% | 183% | – |

| SMILES | Activity (MCF7 [1]) | Activity (MCF7 [2]) | also measured |
| --- | --- | --- | --- |
| COc1ccc(C(=O)/C=C/c2c(OC)cc(OC)cc2OC)c(O)c1 | 91% | 104% | Activity (MCF7 [4]): inactive |
| COc1cc(O)c(C(=O)/C=C/c2ccccc2)c(OC)c1 [FLAVOKAWAIN B] | 101% | 191% | – |
| COc1ccc(C(=O)/C=C/c2cc(OC)ccc2OC)c(O)c1 | 100% | 153% | – |
| COc1cc(OC)c(C(=O)/C=C/c2c(F)cccc2F)c(OC)c1 | 118% | 223% | – |
| COc1ccc(C(=O)/C=C/c2cccc(F)c2)c(OC)c1 | 78% | 173% | – |
| COc1cccc(OC)c1C(=O)/C=C/c1c(Cl)cccc1Cl | 122% | 256% | – |
| COc1cccc(OC)c1C(=O)/C=C/c1cccc(Cl)c1 | 88% | 165% | – |
| COc1cc(O)c(C(=O)/C=C/c2c(F)cccc2F)c(OC)c1 | 135% | 226% | – |
| COc1cccc(OC)c1C(=O)/C=C/c1ccc(F)cc1F | 104% | 182% | – |
| COc1cccc(OC)c1C(=O)/C=C/c1ccccc1[N+](=O)[O-] | 106% | 204% | – |
| COc1cc(O)c(C(=O)/C=C/c2ccccc2Cl)c(OC)c1 | 107% | 299% | Activity (MCF7 [10]): Active; Activity (MCF7 [9]): Active; Activity (MCF7 [4]): inactive; Activity (MCF7 [5]): inactive; IC50 (MCF7 [6]): 25 µM; Activity [11]: Active; Activity (MCF7 [7]): Active; Activity (MCF7 [8]): inactive; Activity [12]: inactive; Ratio [13]: 4; Ratio [14]: 4; Ratio [15]: 10; Activity [16]: inactive; Activity (MCF7 [17]): Active; Activity (MCF7 [18]): Active |
| COc1ccc(C(=O)/C=C/c2c(OC)cccc2OC)c(O)c1 | 90% | 231% | – |
| C[S+]([O-])CCCCN=C=S (racemic) | – | – | Activity (MCF7 [9]): Active; Activity (MCF7 [4]): inactive |
| COc1cccc(OC)c1C(=O)/C=C/c1cccc(F)c1 | 82% | 171% | – |
| O=C(/C=C/c1ccccc1)c1ccccc1 [CHALCONE] | 103% | 115% | – |
| COc1ccc(C(=O)/C=C/c2ccc(OC)cc2OC)c(O)c1 | 114% | 160% | – |

Source: ChEMBL document CHEMBL2021906, “A synthetic chalcone as a potent inducer of glutathione biosynthesis” (J Med Chem, 2012)
